Assay outcomes as filed in PubChem.
Sampled rows, rich in hits. Any-hit rate of the full collection: about 3.4%.
TRPML3 ag = human TRPML3 channel agonists, primary screen, cell-based, HEK293 TRPML3-YFP, Fluo-8 calcium fluorescence, 3 µM. 220,000 compounds, 0.29% hits. activation, % at 3 µM. 100% = the carbachol control signal;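 active means activation above its plate's cutoff, the mean activation of the plate's test wells plus 3 SD, cut at about 12% in these data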
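system = HEK293 cells stably carrying human TRPML3-YFP | doses = one concentration, 3 µM nominal, 0.3% DMSO | timing = dye loading 1 h 37 °C then 30 min ambient, 125 s read | detection = Fluo-8 calcium dye fluorescence, ex 470-495, em 515-575 nm | benchmarks = high control carbachol 87 µM, low control DMSO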
zfTRPN1 agonist = zebrafish TRPN1 channel agonists, primary screen, cell-based, HEK293, calcium fluorescence; transient receptor potential cation channel N1 (TRPN1/NompC), Danio rerio; HEK293 zebrafish TRPN1-YFP, Fluo-8 calcium fluorescence; 100% = response to 87 µM carbachol; activation, % at 3 µM; 220,000 compounds, 0.18% hits;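 active means activation above its plate's cutoff, the mean activation of test wells on that plate plus 3 SD, cut at about 19% in these data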
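Control set: carbachol 87 µM as high control, DMSO as low control; system: HEK293 stable line with zebrafish TRPN1-YFP; read-out: % activation versus carbachol response; detection: intracellular calcium fluorescence with Fluo-8; doses: single test compound dose, 3 µM nominal, 0.3% DMSO; schedule: dye 1 h 37 °C plus 30 min RT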
TAAR1 antagonist = human TAAR1 antagonists, primary screen, Fluo-8 calcium fluorescence, CHO RD-HGA16 cells. inhibition, % at 3 µM. 360,000 compounds, 1.5% hits. antagonist. Trace amine-associated receptor 1 (Homo sapiens), Q96RJ0;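 active means inhibition above a per-plate cutoff, the mean inhibition of test compounds on that plate plus 3 SD, cut at about 49% in these data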
Target sequence (Q96RJ0 whole entry, looked up): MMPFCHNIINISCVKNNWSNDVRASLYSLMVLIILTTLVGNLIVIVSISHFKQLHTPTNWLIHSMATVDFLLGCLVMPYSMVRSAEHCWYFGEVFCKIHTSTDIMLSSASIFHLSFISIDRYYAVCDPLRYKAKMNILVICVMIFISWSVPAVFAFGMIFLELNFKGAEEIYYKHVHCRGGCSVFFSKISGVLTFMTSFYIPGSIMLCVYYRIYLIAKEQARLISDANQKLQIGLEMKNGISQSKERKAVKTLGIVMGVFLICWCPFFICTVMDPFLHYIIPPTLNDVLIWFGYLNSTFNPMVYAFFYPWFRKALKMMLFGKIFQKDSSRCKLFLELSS
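Assay system: CHO-derived RD-HGA16 cells stably expressing human TAAR1 plus Gα16. Timing: 140 s kinetic read after compound, 140 s after agonist. Technique: kinetic Fluo-8 calcium fluorescence measurement. Measure: % inhibition of agonist calcium response.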
LANA-H2A inh = blockers of LANA interaction with H2A/H2B – biochemical, FP readout, HTS, primary screen; 320,000 compounds, 0.6% hits; inhibition, % (test concentration not listed); cell-free LANA-H2A/H2B peptide, fluorescence polarization; in the data active means inhibition mostly above about 10%, no sharp cut-off; inactive means mostly below about 6.7%
TAAR1 ag = human TAAR1 agonists, primary screen, Fluo-8 calcium fluorescence, CHO RD-HGA16 cells; 360,000 compounds, 0.99% hits; activation, % at 3 µM; AID 624467, 2012; vehicle wells 0%, saturating PEA agonist 100%;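 active means activation above the mean activation of all test compounds in the run plus 3 SD, cut at about 38% in these data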
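System: CHO-derived RD-HGA16 cells with stable Gα16 and human TAAR1. Times: 17-24 h plating, Fluo-8 75 min 37 °C, 30 min RT. Measured by: calcium-sensitive Fluo-8 signal, excitation 470-495, emission 515-575 nm. Read-out basis: % activation relative to PEA EC100 response. Control set: DMSO and PEA EC100. Repeats: no replicates (n 1).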
GPR7 antagonist = GPR7 receptor antagonists, primary screen, cell-based, fluorescence, single concentration | Neuropeptides B/W receptor type 1 (Homo sapiens), P48145 | GPR7-expressing cells, fluorescence antagonist assay | inhibition, % at 4.4 µM | 290,000 compounds, 1.1% hits | AID 1861, 2009; in the data active means inhibition above about 16%, passing the limit was not always enough;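 further: cells stimulated with the agonist NPW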
Target sequence (P48145 whole entry, looked up): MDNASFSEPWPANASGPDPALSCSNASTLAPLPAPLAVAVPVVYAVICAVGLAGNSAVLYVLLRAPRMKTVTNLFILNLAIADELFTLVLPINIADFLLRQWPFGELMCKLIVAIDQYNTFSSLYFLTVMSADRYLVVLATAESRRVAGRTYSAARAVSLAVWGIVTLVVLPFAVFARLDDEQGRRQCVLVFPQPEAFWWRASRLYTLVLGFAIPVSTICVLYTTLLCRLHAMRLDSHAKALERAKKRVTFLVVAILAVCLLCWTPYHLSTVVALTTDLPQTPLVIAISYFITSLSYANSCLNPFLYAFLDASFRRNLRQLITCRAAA
TAAR1 ag confirm = human TAAR1 agonists, retest of hits, confirmation, Fluo-8 calcium fluorescence, CHO RD-HGA16 cells; activation, % at 3 µM; 2,400 compounds, 82% hits; shares compounds with TAAR1 ag; AID 651783, 2012; scaled: DMSO 0%, maximal phenethylamine 100%;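 active means activation above a cutoff set at the run's mean compound activation plus 3 SD, cut at about 39% in these data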
Ga16 ag counter = nonselective calcium mobilization agonists, CHO-Ga16 cells, counter-screen for hTAAR1 agonist project, cell-based, fluorescence, CHO-Ga16 parental line; 2,400 compounds, 50% hits; activation, % at 3 µM; shares compounds with TAAR1 ag; AID 651787, 2012; Fluo-8 calcium fluorescence; normalized to maximal ATP response, DMSO zero;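 active means activation above the run cutoff, the mean activation over all tested wells plus 3 SD, cut at about 12% in these data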
TAAR1 desensitize = TAAR1 desensitization by agonist hits, confirmation, counter-screen for TAAR1 agonist project, cell-based, fluorescence, tachyphylaxis; 2,400 compounds, 46% hits; inhibition, % at 3 µM; CHO RD-HGA16 hTAAR1, Fluo-8 calcium, beta-PEA response inhibition; shares compounds with TAAR1 ag;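 active means inhibition above the run cutoff, the mean inhibition of all test compounds plus 3 SD, cut at about 49% in these data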;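 further: beta-PEA stimulus applied at its EC80; loss of beta-PEA calcium signal after compound pretreatment read as receptor desensitization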
Ga16 antag count = inhibition of ATP-evoked calcium response in CHO-Ga16 cells, counter-screen for TAAR1 agonist project, cell-based, fluorescence. AID 651952, 2012. CHO-Ga16 ATP-induced calcium, Fluo-8 fluorescence. 2,400 compounds, 39% hits. shares compounds with TAAR1 ag. inhibition, % at 3 µM;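 active means inhibition above the plate's mean compound inhibition plus 3 SD, computed per plate, cut at about 22% in these data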
A number is an active result; . = inactive; / = no result shown.

SMILES	TRPML3 ag	zfTRPN1 agonist	TAAR1 antagonist	LANA-H2A inh	TAAR1 ag	GPR7 antagonist	TAAR1 ag confirm	Ga16 ag counter	TAAR1 desensitize	Ga16 antag count
Cc1ccc(OCC(=O)NNC(=S)NC(=O)C(C)(C)C)c(Br)c1	.	.	106.5	.	155.4	.	132.3	109.2	97.8	71.9
O=C(CSC(=S)N1CCCC1)NCCc1ccccc1	/	/	88	.	97	/	88	.	98	.
O=C(O)C1NCCc2ccccc21 (centres undefined)	.	.	.	.	72.0	.	67.0	.	.	.
CC(=O)n1cc([C@H]2C=C(C(N)=O)O[C@@H](OCc3ccc(CO)cc3)C2)c2ccccc21	/	/	81	.	78	/	74	34	66	39
C#CCNC(=O)C[C@H]1C[C@@]2(C(=O)OC)C(=C[C@H](C(C)(C)C)O[C@@H]2C)N(Cc2ccccc2)C1=O	/	/	.	/	.	/	/	/	/	/
COc1cccc([C@@H]2CC=C(C(=O)O)[C@H](c3ccccc3F)N2S(=O)(=O)c2ccc(C)cc2)c1	/	/	.	.	.	/	/	/	/	/
CN(CCNC(=O)c1ccc(CS(=O)(=O)c2ccc(Br)cc2)o1)CCc1ccccc1	/	/	.	18.9	53.2	.	51.3	.	.	.
NC(COCc1ccccc1)c1csc(NC(=O)Nc2cccc(Cl)c2)n1 (centres undefined)	/	/	.	/	58.0	/	50.7	21.6	.	41.0
O=Cc1[nH]c2ccccc2c1N(C(=O)CCl)c1ccc([N+](=O)[O-])cc1	.	.	51.9	.	55.9	.	69.9	44.5	72.7	53.0
CCOC1=C2[C@H](c3ccccc3)N(S(=O)(=O)c3ccc(C)cc3)[C@H](C(C)C)[C@H]2C(C#N)(C#N)C(C#N)(C#N)C1	/	/	.	/	.	/	/	/	/	/
O=C(N/N=C/c1ccc2cccnc2c1)c1nc2ccccc2c(=O)[nH]1	.	.	.	.	.	.	/	/	/	/
CCC(C)(C)NC(=O)CN(C(=O)CNS(=O)(=O)c1ccc(C)cc1)c1ccc2c(c1)OCCO2	.	.	.	.	52.1	.	82.4	26.4	.	.
Cc1ccc(NC(=O)c2nc(C)n(-c3ccc([N+](=O)[O-])cc3)n2)cc1	.	.	/	.	/	.	/	/	/	/
CCC1(c2ccc(F)cc2)NC(=O)N(CC(=O)c2cc(C)n(C3CC3)c2C)C1=O (centres undefined)	/	/	58.1	.	103.4	/	97.7	50.8	52.2	32.5
COC(=O)c1cc(NC(=O)CN2C(=O)CSC2=O)ccc1Cl	.	.	.	.	70.3	.	.	.	.	.
COc1ccccc1CCn1cnc(-c2ccc(Br)cc2)c1CC(C)C	/	/	70.6	/	65.0	/	82.0	.	56.0	.
Cc1ccc(-n2nnc3c(=O)n(CC(=O)NCc4ccccc4)cnc32)cc1	.	.	.	.	42.3	.	.	.	.	.
S=c1[nH]ccn1CCc1ccccc1	/	/	.	.	61.8	.	64.0	.	.	.
CCOc1ccc(Oc2c(/C=N/NC(N)=O)c(C)nn2-c2ccccc2)cc1	.	.	.	.	.	.	/	/	/	/
CCN(CC)C(=O)C1=C(C)N(CCCN2CCCC2=O)C(=O)C(CC(=O)NCCCCc2ccccc2)C1 (centres undefined)	/	/	.	/	.	/	/	/	/	/
COc1ccc(CC(N)c2csc(NC(=O)Nc3cccc(C(F)(F)F)c3)n2)cc1 (centres undefined)	/	/	64.9	/	84.5	/	79.6	42.4	65.3	54.5
COC(=O)c1cccc(N2CCCC2=O)c1	.	.	.	.	.	.	/	/	/	/
O=[N+]([O-])c1ccc(N2CCCCC2)cc1NCCOc1ccccc1	.	.	.	.	.	.	/	/	/	/
Cc1ccc(Cl)cc1NC(=O)COC(=O)c1ccccc1O	.	.	.	.	.	.	/	/	/	/
COc1ccc(CCn2c(C)cc(C(=O)CCl)c2C)cc1OC	.	.	.	.	.	.	/	/	/	/
SMILES	TRPML3 ag	zfTRPN1 agonist	TAAR1 antagonist	LANA-H2A inh	TAAR1 ag	GPR7 antagonist	TAAR1 ag confirm	Ga16 ag counter	TAAR1 desensitize	Ga16 antag count
Cc1ccc(N2CC(O)CSC2=Nc2ccccc2)cc1 (centres undefined)	/	/	.	/	.	/	/	/	/	/
Cc1ccccc1C(=O)N1CCN(c2ccccn2)CC1	.	.	.	.	.	.	/	/	/	/
O=C(CSc1n[nH]c(-c2ccncc2)n1)Nc1ccc(Cl)c(C(=O)O)c1	/	/	.	.	.	.	/	/	/	/
CCN(CC(=O)Nc1cc(Cl)ccc1C)CC(=O)NC1CC1	/	/	.	/	.	/	/	/	/	/
O=C(CSc1nc(-c2ccccc2)nc2ccc(F)cc12)Nc1ccc(C(=O)O)cc1	.	.	.	.	.	.	/	/	/	/
N#Cc1ccc(NC(=O)COC(=O)CCc2nc3ccccc3c(=O)[nH]2)cc1	.	.	.	.	.	.	/	/	/	/
COc1ccc(C(=O)N2CCCCCC2)cc1OC1CCN(C(C)=O)CC1	/	/	.	.	.	.	/	/	/	/
CCOC(=O)c1ccc(NC(=S)N2CCSC2c2ccc(Cl)cc2)cc1 (centres undefined)	.	.	105	/	123	.	136	94	106	80
C[C@@H]1COc2cc(NCCO)ccc2S(=O)(=O)N1	/	/	.	/	.	/	/	/	/	/
CCOC(=O)C1=CCN(S(=O)(=O)c2ccc(C)cc2)C1c1ccc(Cl)c(Cl)c1 (centres undefined)	/	/	.	/	.	/	/	/	/	/
CC(C)c1c(C(=O)N/N=C/c2ccoc2)nnn1-c1nonc1N	/	/	.	.	64.7	.	.	32.4	.	.
